Measured values reported in ChEMBL document CHEMBL1148435, “N,N-dialkyl-4-[(8-azabicyclo[3.2.1]-oct-3-ylidene)phenylmethyl]benzamides, potent, selective delta opioid agonists” (Bioorg Med Chem Lett, 2004).

Key:
[1] = target: T1, Delta-type opioid receptor (Homo sapiens, UniProt P41143); test: Binding affinity for delta opioid receptor
[2] = target: T1, Delta-type opioid receptor; test: Efficacy relative to stimulation of [35S]GTP-gamma-S, binding by SNC80 was calculated for human delta opioid receptor; assay type: functional
Mu-type opioid receptor = Mu-type opioid receptor (Homo sapiens, UniProt P35372); test: Binding affinity for mu opioid receptor
[3] = target: T1, Delta-type opioid receptor; test: Effective concentration against stimulation of [35S]GTP-gamma-S, binding in CHO cells transfected with the human opioid receptor delta 1; assay type: functional, cell-based
In short: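 Agonist function was read as compound-stimulated [35S]GTPγS binding in CHO cells transfected with the human δ opioid receptor. The method was adapted from one used for bradykinin receptor signal transduction.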

Mus musculus = test: Antinociceptive activity was assessed using the mouse abdominal irritant test (MAIT), at a dose of 150 uM/Kg (po); assay type: functional, Abdomen
In short: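 Mice were dosed orally, 15 mice per compound, in the abdominal irritant test for antinociception, and watched for convulsions.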

Sequence of Mu-type opioid receptor (P35372 whole entry): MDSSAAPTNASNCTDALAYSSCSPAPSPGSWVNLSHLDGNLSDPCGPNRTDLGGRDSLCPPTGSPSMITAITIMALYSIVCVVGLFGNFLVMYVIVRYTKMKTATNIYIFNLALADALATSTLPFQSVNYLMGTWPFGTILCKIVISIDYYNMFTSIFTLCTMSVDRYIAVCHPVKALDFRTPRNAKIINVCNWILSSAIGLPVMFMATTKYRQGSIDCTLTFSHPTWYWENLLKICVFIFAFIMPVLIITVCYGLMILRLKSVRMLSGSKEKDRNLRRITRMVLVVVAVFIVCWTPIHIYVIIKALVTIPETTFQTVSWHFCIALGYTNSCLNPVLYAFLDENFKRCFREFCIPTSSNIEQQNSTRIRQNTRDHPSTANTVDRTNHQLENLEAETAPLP
T1 sequence (P41143 whole entry): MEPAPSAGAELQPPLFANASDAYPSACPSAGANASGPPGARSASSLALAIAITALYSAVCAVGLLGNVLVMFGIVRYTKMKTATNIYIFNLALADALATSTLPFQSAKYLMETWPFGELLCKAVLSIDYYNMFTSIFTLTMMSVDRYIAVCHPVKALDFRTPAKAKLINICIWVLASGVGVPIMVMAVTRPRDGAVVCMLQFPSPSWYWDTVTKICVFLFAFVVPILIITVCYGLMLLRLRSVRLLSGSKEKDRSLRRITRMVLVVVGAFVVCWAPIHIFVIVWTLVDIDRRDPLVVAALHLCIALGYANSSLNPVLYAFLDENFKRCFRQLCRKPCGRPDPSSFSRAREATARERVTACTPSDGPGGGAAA

Structure (SMILES): CCN(CC)C(=O)c1ccc(C(=C2CC3CCC(C2)N3)c2ccc(O)cc2)cc1
- Ki [1]: 0.58 nM
- Relative efficacy [2]: 0.96
- Ki (Mu-type opioid receptor): 442 nM
- EC50 [3]: 5 nM
- Inhibition (Mus musculus): 26.7%

Structure (SMILES): CCN(CC)C(=O)c1ccc(C(=C2CC3CCC(C2)N3CCc2ccc(F)cc2)c2ccccc2)cc1
- Ki [1]: 2.62 nM
- Relative efficacy [2]: 0.76
- Ki (Mu-type opioid receptor): 393 nM
- EC50 [3]: 27 nM
- Inhibition (Mus musculus): 26.7%

Structure (SMILES): CCN(CC)C(=O)c1ccc(/C(=C2/C[C@H]3CC[C@@H](C2)N3C)c2ccccc2)cc1
- Ki [1]: 4.5 nM
- Relative efficacy [2]: 0.85
- Ki (Mu-type opioid receptor): 9730 nM
- EC50 [3]: 149 nM
- Inhibition (Mus musculus): 90%

Structure (SMILES): CCN(CC)C(=O)c1ccc(C(=C2CC3CCC(C2)N3Cc2ccc3c(c2)OCO3)c2ccccc2)cc1
- Ki [1]: 0.01 nM
- Ki (Mu-type opioid receptor): 22.4 nM
- EC50 [3]: 0.2 nM
- Inhibition (Mus musculus): 40%

Structure (SMILES): CCN(CC)C(=O)c1ccc(C(=C2CC3CCC(C2)N3C)c2ccc(OC)cc2)cc1
- Ki [1]: 3.5 nM
- Relative efficacy [2]: 0.85
- Ki (Mu-type opioid receptor): 1500 nM
- EC50 [3]: 27 nM

Structure (SMILES): C=CCN1[C@@H]2CC[C@H]1C/C(=C(\c1ccccc1)c1ccc(C(=O)N(CC)CC)cc1)C2
- Ki [1]: 0.025 nM
- Relative efficacy [2]: 1.05
- Ki (Mu-type opioid receptor): 322 nM
- EC50 [3]: 0.5 nM
- Inhibition (Mus musculus): 100%

Structure (SMILES): O=C(c1ccc(C(=C2CC3CCC(C2)N3CCc2ccccc2)c2ccccc2)cc1)N1CCCC1
- Ki [1]: 24.1 nM
- Relative efficacy [2]: 0.86
- Ki (Mu-type opioid receptor): 276 nM
- EC50 [3]: 1460 nM

Structure (SMILES): CCN(CC)C(=O)c1ccc(C(=C2CC3CCC(C2)N3C)c2ccc(O)cc2)cc1
- Ki [1]: 1.89 nM
- Relative efficacy [2]: 0.86
- Ki (Mu-type opioid receptor): 194 nM
- EC50 [3]: 9 nM

Structure (SMILES): CCN(CC)C(=O)c1ccc(/C(=C2\C[C@H]3CC[C@@H](C2)N3CCc2ccccc2)c2ccccc2)cc1
- Ki [1]: 0.24 nM
- Relative efficacy [2]: 0.82
- Ki (Mu-type opioid receptor): 72.3 nM
- EC50 [3]: 34 nM
- Inhibition (Mus musculus): 100%

Structure (SMILES): COCCN(CCOC)C(=O)c1ccc(C(=C2CC3CCC(C2)N3CCc2ccccc2)c2ccccc2)cc1
- Ki [1]: 16.6 nM
- Relative efficacy [2]: 0.71
- Ki (Mu-type opioid receptor): 294 nM
- EC50 [3]: 403 nM

Structure (SMILES): CCN(CC)C(=O)c1ccc(C(=C2CC3CCC(C2)N3CCOc2ccccc2)c2ccccc2)cc1
- Ki [1]: 0.38 nM
- Relative efficacy [2]: 0.84
- Ki (Mu-type opioid receptor): 630 nM
- EC50 [3]: 623 nM

Structure (SMILES): CCN(CCO)C(=O)c1ccc(C(=C2CC3CCC(C2)N3CCc2ccccc2)c2ccccc2)cc1
- Ki [1]: 3.2 nM
- Relative efficacy [2]: 0.77
- Ki (Mu-type opioid receptor): 291 nM
- EC50 [3]: 548 nM

Structure (SMILES): CCN(CC)C(=O)c1ccc(C(=C2CC3CCC(C2)N3CCC2CCCCC2)c2ccccc2)cc1
- Ki [1]: 1.36 nM
- Relative efficacy [2]: 0.92
- Ki (Mu-type opioid receptor): 451 nM
- EC50 [3]: 228 nM

Structure (SMILES): CCN(CC)C(=O)c1ccc(C(=C2CC3CCC(C2)N3CC(=O)c2ccccc2)c2ccccc2)cc1
- Ki [1]: 6.31 nM
- Relative efficacy [2]: 0.68
- Ki (Mu-type opioid receptor): 9640 nM
- EC50 [3]: 173 nM

Structure (SMILES): C=C(C)CN(CC)C(=O)c1ccc(/C(=C2\C[C@H]3CC[C@@H](C2)N3CCc2ccccc2)c2ccccc2)cc1
- Ki [1]: 2.94 nM
- Relative efficacy [2]: 0.9
- Ki (Mu-type opioid receptor): 229 nM
- EC50 [3]: 1080 nM
- Inhibition (Mus musculus): 33%

Structure (SMILES): O=C(c1ccc(C(=C2CC3CCC(C2)N3CCc2ccccc2)c2ccccc2)cc1)N1CCOCC1
- Ki [1]: 35.2 nM
- Relative efficacy [2]: 0.76
- Ki (Mu-type opioid receptor): 237 nM
- EC50 [3]: 350 nM

Structure (SMILES): CC(C)N(C(=O)c1ccc(C(=C2CC3CCC(C2)N3CCc2ccccc2)c2ccccc2)cc1)C(C)C
- Ki [1]: 49 nM
- Relative efficacy [2]: 0.92
- Ki (Mu-type opioid receptor): 103 nM
- EC50 [3]: 5040 nM

Structure (SMILES): CCN(CC)C(=O)c1ccc(/C(=C2/C[C@H]3CC[C@@H](C2)N3)c2ccccc2)cc1
- Ki [1]: 0.36 nM
- Relative efficacy [2]: 1
- Ki (Mu-type opioid receptor): 2310 nM
- EC50 [3]: 53 nM
- Inhibition (Mus musculus): 86.7%

Structure (SMILES): CCN(CC)C(=O)c1ccc(C(=C2CC3CCC(C2)N3C)c2cccc(O)c2)cc1
- Ki [1]: 0.6 nM
- Relative efficacy [2]: 0.87
- Ki (Mu-type opioid receptor): 727 nM
- EC50 [3]: 3 nM

Structure (SMILES): CCCN1C2CCC1CC(=C(c1ccccc1)c1ccc(C(=O)N(CC)CC)cc1)C2
- Ki [1]: 0.39 nM
- Relative efficacy [2]: 0.87
- Ki (Mu-type opioid receptor): 289 nM
- EC50 [3]: 43 nM
- Inhibition (Mus musculus): 93.3%

Structure (SMILES): C=CCN1[C@@H]2CC[C@H]1C/C(=C(/c1ccccc1)c1ccc(C(=O)N(CC)CC)cc1)C2
- Ki [1]: 0.32 nM
- Relative efficacy [2]: 0.83
- Ki (Mu-type opioid receptor): 4400 nM
- EC50 [3]: 177 nM
- Inhibition (Mus musculus): 100%

Structure (SMILES): CCN(CC)C(=O)c1ccc(/C(=C2\C[C@H]3CC[C@@H](C2)N3)c2ccccc2)cc1
- Ki [1]: 0.023 nM
- Relative efficacy [2]: 1.02
- Ki (Mu-type opioid receptor): 855 nM
- EC50 [3]: 1.8 nM
- Inhibition (Mus musculus): 86.7%

Structure (SMILES): CCN(CC)C(=O)c1ccc(/C(=C2\C[C@H]3CC[C@@H](C2)N3C)c2ccccc2)cc1
- Ki [1]: 5.7 nM
- Relative efficacy [2]: 0.87
- Ki (Mu-type opioid receptor): 2910 nM
- EC50 [3]: 153 nM
- Inhibition (Mus musculus): 80%

Structure (SMILES): CCN(CC)C(=O)c1ccc(C(=C2CC3CCC(C2)N3CCCc2ccccc2)c2ccccc2)cc1
- Ki [1]: 0.56 nM
- Relative efficacy [2]: 0.88
- Ki (Mu-type opioid receptor): 104 nM
- EC50 [3]: 112 nM
- Inhibition (Mus musculus): 13.3%

Structure (SMILES): CCN(CC)C(=O)c1ccc(/C(=C2/C[C@H]3CC[C@@H](C2)N3CCc2ccccc2)c2ccccc2)cc1
- Ki [1]: 42.1 nM
- Relative efficacy [2]: 0.88
- Ki (Mu-type opioid receptor): 317 nM
- EC50 [3]: 1390 nM
- Inhibition (Mus musculus): 90%

Structure (SMILES): CCN(CC)C(=O)c1ccc(C(=C2CC3CCC(C2)N3CCc2cccs2)c2ccccc2)cc1
- Ki [1]: 13.1 nM
- Relative efficacy [2]: 0.78
- Ki (Mu-type opioid receptor): 1280 nM
- EC50 [3]: 1350 nM

Structure (SMILES): CCN(CC)C(=O)c1ccc(C(=C2CC3CCC(C2)N3CCc2c[nH]c3ccccc23)c2ccccc2)cc1
- Ki [1]: 3.48 nM
- Relative efficacy [2]: 0.91
- Ki (Mu-type opioid receptor): 337 nM
- EC50 [3]: 16 nM

Structure (SMILES): CCN(CC)C(=O)c1ccc(C(=C2CC3CCC(C2)N3C)c2cccc(OC)c2)cc1
- Ki [1]: 5.9 nM
- Relative efficacy [2]: 0.87
- Ki (Mu-type opioid receptor): 693 nM
- EC50 [3]: 65 nM

Structure (SMILES): CCCN(CCC)C(=O)c1ccc(C(=C2CC3CCC(C2)N3CCc2ccccc2)c2ccccc2)cc1
- Ki [1]: 7.39 nM
- Relative efficacy [2]: 0.82
- Ki (Mu-type opioid receptor): 644 nM
- EC50 [3]: 3560 nM

Structure (SMILES): CCN(CC)C(=O)c1ccc(C(=C2CC3CCC(C2)N3CCc2ccccc2)c2cccc(OC)c2)cc1
- Ki [1]: 1.36 nM
- Relative efficacy [2]: 0.8
- Ki (Mu-type opioid receptor): 417 nM
- EC50 [3]: 218 nM

Structure (SMILES): CC1CCCC(C)N1C(=O)c1ccc(/C(=C2\C[C@H]3CC[C@@H](C2)N3CCc2ccccc2)c2ccccc2)cc1 (stereo partly specified)
- Ki [1]: 11 nM
- Ki (Mu-type opioid receptor): 571 nM
- EC50 [3]: 10000 nM
